Reference: ChEMBL document CHEMBL5329156, “Discovery and development of novel substituted monohydrazides as potent antifungal agents” (RSC Med Chem, 2023)
The source made the active and inactive calls.

How the values were obtained:
Cryptococcus neoformans = assay: Antifungal activity against Cryptococcus neoformans ATCC MYA-895 assessed as fungal growth inhibition by double dilution method; type: functional
How it was run: (§1)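 Broth microdilution after CLSI M27-A3/M38-A2 with minor changes. Single colony grown overnight in YPD at 35 °C, 200 rpm. Compound final range 0.06-31.3 µg/mL; incubated 48 h at 35 °C.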

[Candida] haemuloni [1] = Antifungal activity against Candida haemulonii AR Bank # 393 assessed as fungal growth inhibition by double dilution method; type: functional; settings: Candidozyma haemuli; how it was run: as §1
Aspergillus fumigatus [2] = assay: Antifungal activity against Aspergillus fumigatus NRRL 5109 assessed as fungal growth inhibition by double dilution method; type: functional
Candida duobushaemulonii [3] = assay: Antifungal activity against Candida duobushaemulonii AR Bank # 394 assessed as fungal growth inhibition by double dilution method; type: functional; settings: Candidozyma duobushaemuli; how it was run: as §1
[Candida] auris [4] = Antifungal activity against Candida auris AR Bank # 0384 assessed as fungal growth inhibition by double dilution method; type: functional; settings: Candidozyma auris; how it was run: as §1
Aspergillus terreus = assay: Antifungal activity against Aspergillus terreus ATCC MYA-3633 assessed as fungal growth inhibition by double dilution method; type: functional
Candida albicans [5] = assay: Antifungal activity against itraconazole/fluconazole susceptible Candida albicans ATCC MYA-2876 assessed as fungal growth inhibition by double dilution method; type: functional
How it was run: (§2)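 Broth microdilution after CLSI M27-A3/M38-A2 with minor modifications. A single colony was grown overnight in YPD at 35 °C with shaking at 200 rpm. Cells were mixed 1:1 with compound (final 0.06-31.3 µg/mL, from DMSO stocks) and incubated 48 h at 35 °C.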

[Candida] auris [6] = Antifungal activity against Candida auris AR Bank # 389 assessed as fungal growth inhibition by double dilution method; type: functional; settings: Candidozyma auris; how it was run: as §1
Nakaseomyces glabratus [7] = assay: Antifungal activity against Candida glabrata ATCC 22019 assessed as fungal growth inhibition by double dilution method; type: functional; how it was run: as §1
Aspergillus flavus = assay: Antifungal activity against Aspergillus flavus ATCC MYA-3631 assessed as fungal growth inhibition by double dilution method; type: functional
[Candida] auris [8] = Antifungal activity against Candida auris AR Bank # 387 assessed as fungal growth inhibition by double dilution method; type: functional; settings: Candidozyma auris; how it was run: as §1
Candida albicans [9] = assay: Antifungal activity against itraconazole/fluconazole resistant Candida albicans ATCC 90819 assessed as fungal growth inhibition by double dilution method; type: functional; how it was run: as §2
Candida albicans [10] = assay: Antifungal activity against Candida albicans ATCC 64124 assessed as fungal growth inhibition by double dilution method; type: functional; how it was run: as §2
Candida albicans [11] = assay: Antifungal activity against itraconazole/fluconazole resistant Candida albicans ATCC MYA-1003 assessed as fungal growth inhibition by double dilution method; type: functional; how it was run: as §2
Candida albicans [12] = assay: Antibiofilm activity against Candida albicans ATCC 10231 assessed as reduction in biofilm production at 1.96 to 3.9 microg/ml by biofilm formation assay; type: functional, organism-based; settings: dose 1.96-3.9 µg/ml
Candida albicans [13] = assay: Antifungal activity against itraconazole/fluconazole resistant Candida albicans ATCC MYA-1237 assessed as fungal growth inhibition by double dilution method; type: functional; how it was run: as §2
Candida albicans [14] = assay: Antifungal activity against itraconazole/fluconazole susceptible Candida albicans ATCC MYA-2310 assessed as fungal growth inhibition by double dilution method; type: functional; how it was run: as §2
Candida duobushaemulonii [15] = assay: Antifungal activity against Candida duobushaemulonii AR Bank # 391 assessed as fungal growth inhibition by double dilution method; type: functional; settings: Candidozyma duobushaemuli; how it was run: as §1
[Candida] auris [16] = Antifungal activity against Candida auris AR Bank # 382 assessed as fungal growth inhibition by double dilution method; type: functional; settings: Candidozyma auris; how it was run: as §1
Kodamaea ohmeri = assay: Antifungal activity against Kodamaea ohmeri AR Bank # 396 assessed as fungal growth inhibition by double dilution method; type: functional; how it was run: as §1
Candida duobushaemulonii [17] = assay: Antifungal activity against Candida duobushaemulonii AR Bank # 392 assessed as fungal growth inhibition by double dilution method; type: functional; settings: Candidozyma duobushaemuli; how it was run: as §1
Candida albicans [18] = assay: Antifungal activity against Candida albicans ATCC 10231 assessed as fungal growth inhibition by double dilution method; type: functional; how it was run: as §1
[Candida] auris [19] = Antifungal activity against Candida auris AR Bank # 0390 assessed as fungal growth inhibition by double dilution method; type: functional; settings: Candidozyma auris; how it was run: as §1
Pichia kudriavzevii [20] = assay: Antifungal activity against Pichia kudriavzevii ATCC 6258 assessed as fungal growth inhibition by double dilution method; type: functional; how it was run: as §1
Saccharomyces cerevisiae [21] = assay: Antifungal activity against Saccharomyces cerevisiae AR Bank # 399 assessed as fungal growth inhibition by double dilution method; type: functional; how it was run: as §1
[Candida] auris [22] = Antifungal activity against Candida auris AR Bank # 386 assessed as fungal growth inhibition by double dilution method; type: functional; settings: Candidozyma auris; how it was run: as §1
Nakaseomyces glabratus [23] = assay: Antifungal activity against Candida glabrata ATCC 2001 assessed as fungal growth inhibition by double dilution method; type: functional; how it was run: as §1
Pichia kudriavzevii [24] = assay: Antifungal activity against Pichia kudriavzevii AR Bank # 397 assessed as fungal growth inhibition by double dilution method; type: functional; how it was run: as §1
Saccharomyces cerevisiae [25] = assay: Antifungal activity against Saccharomyces cerevisiae AR Bank # 400 assessed as fungal growth inhibition by double dilution method; type: functional; how it was run: as §1
Clavispora lusitaniae = assay: Antifungal activity against Clavispora lusitaniae AR Bank # 398 assessed as fungal growth inhibition by double dilution method; type: functional; how it was run: as §1
[Candida] auris [26] = Antifungal activity against Candida auris AR Bank # 383 assessed as fungal growth inhibition by double dilution method; type: functional; settings: Candidozyma auris; how it was run: as §1
[Candida] auris [27] = Antifungal activity against Candida auris AR Bank # 381 assessed as fungal growth inhibition by double dilution method; type: functional; settings: Candidozyma auris; how it was run: as §1
Aspergillus nidulans = assay: Antifungal activity against Aspergillus nidulans ATCC 38163 assessed as fungal growth inhibition by double dilution method; type: functional
[Candida] auris [28] = Antifungal activity against Candida auris AR Bank # 388 assessed as fungal growth inhibition by double dilution method; type: functional; settings: Candidozyma auris; how it was run: as §1
[Candida] haemuloni [29] = Antifungal activity against Candida haemulonii AR Bank # 395 assessed as fungal growth inhibition by double dilution method; type: functional; settings: Candidozyma haemuli; how it was run: as §1
Aspergillus fumigatus [30] = assay: Antifungal activity against Aspergillus fumigatus NRRL 163 assessed as fungal growth inhibition by double dilution method; type: functional
[Candida] auris [31] = Antifungal activity against Candida auris AR Bank # 390 assessed as fungal growth inhibition by double dilution method; type: functional; settings: Candidozyma auris; how it was run: as §1
Aspergillus fumigatus [32] = assay: Antifungal activity against Aspergillus fumigatus NRRL 6113 assessed as fungal growth inhibition by double dilution method; type: functional
[Candida] auris [33] = Antifungal activity against Candida auris AR Bank # 384 assessed as fungal growth inhibition by double dilution method; type: functional; settings: Candidozyma auris; how it was run: as §1
[Candida] auris [34] = Antifungal activity against Candida auris AR Bank # 385 assessed as fungal growth inhibition by double dilution method; type: functional; settings: Candidozyma auris; how it was run: as §1

COc1cccc(NNC(=O)c2ccccn2)c1
> 31.3 µg/mL: MIC (Aspergillus flavus) | MIC (Aspergillus fumigatus [32])
1.95 µg/mL: MIC (Candida albicans [9]) | MIC (Candida albicans [13]) | MIC (Candida albicans [14]) | MIC (Candida duobushaemulonii [15]) | MIC (Candida duobushaemulonii [17]) | MIC (Clavispora lusitaniae) | MIC (Aspergillus nidulans)
7.8 µg/mL: MIC (Saccharomyces cerevisiae [21]) | MIC (Saccharomyces cerevisiae [25]) | MIC (Aspergillus fumigatus [30])
0.24 µg/mL: MIC (Cryptococcus neoformans) | MIC (Candida albicans [18])
3.9 µg/mL: MIC (Aspergillus fumigatus [2]) | MIC (Aspergillus terreus) | MIC (Nakaseomyces glabratus [7]) | MIC ([Candida] auris [27]) | MIC ([Candida] auris [28]) | MIC ([Candida] auris [34])
0.49 µg/mL: MIC ([Candida] haemuloni [1]) | MIC ([Candida] auris [6]) | MIC ([Candida] auris [8]) | MIC (Kodamaea ohmeri) | MIC (Pichia kudriavzevii [20]) | MIC ([Candida] auris [22]) | MIC (Pichia kudriavzevii [24]) | MIC ([Candida] haemuloni [29])
active: Activity (Candida albicans [12])
0.98 µg/mL: MIC (Candida duobushaemulonii [3]) | MIC ([Candida] auris [4]) | MIC (Candida albicans [5]) | MIC (Candida albicans [10]) | MIC (Candida albicans [11]) | MIC ([Candida] auris [16]) | MIC ([Candida] auris [19]) | MIC ([Candida] auris [26]) | MIC ([Candida] auris [31]) | MIC ([Candida] auris [33])
15.6 µg/mL: MIC (Nakaseomyces glabratus [23])

O=C(NNc1cc(F)ccc1F)c1ccccn1
0.49 µg/mL: MIC (Cryptococcus neoformans) | MIC ([Candida] auris [6]) | MIC ([Candida] auris [8]) | MIC (Candida duobushaemulonii [15]) | MIC (Clavispora lusitaniae) | MIC ([Candida] auris [26]) | MIC (Aspergillus nidulans) | MIC ([Candida] auris [28]) | MIC ([Candida] auris [34])
1.95 µg/mL: MIC (Candida albicans [10]) | MIC (Candida albicans [13]) | MIC (Candida albicans [14]) | MIC (Saccharomyces cerevisiae [21]) | MIC (Saccharomyces cerevisiae [25]) | MIC ([Candida] auris [27]) | MIC ([Candida] auris [33])
0.12 µg/mL: MIC (Kodamaea ohmeri) | MIC (Candida albicans [18]) | MIC ([Candida] auris [22])
0.98 µg/mL: MIC ([Candida] haemuloni [1]) | MIC (Aspergillus terreus) | MIC (Candida albicans [9]) | MIC (Candida albicans [11]) | MIC ([Candida] auris [19]) | MIC ([Candida] auris [31])
0.24 µg/mL: MIC (Candida duobushaemulonii [3]) | MIC ([Candida] auris [4]) | MIC ([Candida] auris [16]) | MIC (Candida duobushaemulonii [17]) | MIC (Pichia kudriavzevii [20]) | MIC (Pichia kudriavzevii [24]) | MIC ([Candida] haemuloni [29])
15.6 µg/mL: MIC (Aspergillus fumigatus [2])
3.9 µg/mL: MIC (Candida albicans [5]) | MIC (Nakaseomyces glabratus [7]) | MIC (Aspergillus flavus) | MIC (Nakaseomyces glabratus [23])
inactive: Activity (Candida albicans [12])
> 31.3 µg/mL: MIC (Aspergillus fumigatus [30]) | MIC (Aspergillus fumigatus [32])
